EBNA-1 inhibitor: blocks EBNA-1 binding to DNA | EBNA-1 DNA binding, fluorescence polarization | actives 0.34% (n = 300,000) | inhibition, % at 14.8 µM; in the data active means inhibition above about 28%
SUMO HTRF inh: blocks human SUMOylation mediated by UBC9. HTRF SUMOylation assay, SAE1/SAE2 + UBC9, in vitro. inhibition, % at 35 µM. actives 0.36% (n = 290,000). AID 2006. P63279; in the data active means inhibition above about 50%, passing the limit was not always enough
Target sequence (P63279 whole entry, looked up): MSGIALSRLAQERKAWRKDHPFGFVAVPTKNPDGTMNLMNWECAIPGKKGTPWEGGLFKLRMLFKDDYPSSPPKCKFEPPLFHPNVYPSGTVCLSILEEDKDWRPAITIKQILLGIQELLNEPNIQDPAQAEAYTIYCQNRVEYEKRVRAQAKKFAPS
ZTA counter: blocks Epstein-Barr virus ZTA, an EBNA-1 counter-screen; inhibition, % at 11 µM; P03206; ZTA-DNA binding, fluorescence polarization; actives 0.15% (n = 320,000); in the data active means inhibition above about 33%
Target sequence (P03206 whole entry, looked up): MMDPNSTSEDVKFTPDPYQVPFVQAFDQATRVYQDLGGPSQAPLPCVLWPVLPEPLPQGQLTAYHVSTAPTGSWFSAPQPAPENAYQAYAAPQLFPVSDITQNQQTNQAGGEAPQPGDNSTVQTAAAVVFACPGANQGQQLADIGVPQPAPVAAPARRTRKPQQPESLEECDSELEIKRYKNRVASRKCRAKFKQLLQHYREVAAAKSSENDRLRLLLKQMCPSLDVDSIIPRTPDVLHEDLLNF
HCV NS3 hel inh: blocks Hepatitis C virus NS3 helicase unwinding; NS3 helicase DNA unwinding, Cy5 molecular beacon fluorescence; inhibition, % at 10.9 µM; actives 0.56% (n = 290,000); AID 1800;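 active means inhibition above the mean of all tested compounds plus 3 SD, set per campaign, cut at about 35% in these data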
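System: HCV NS3 helicase fragment; control set: DMSO and thioflavine S; technique: Cy5 fluorescence at 0 and 60 min, beacon hairpin quenching; reagent: beacon DNA duplex substrate plus ATP; replicates: singlicate; schedule: 1 h reaction at 25 °C, ATP-initiated; medium: MOPS buffer pH 6.5 with MgCl2, DTT, Tween20, BSA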
core dimer inh: blocks dimerization of HCV core protein; TR-FRET GST/Flag-core106 dimerization, 1536-well; inhibition, % at 5 µM; actives 0.33% (n = 300,000);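 active means inhibition above the mean of all tested compounds plus 3 SD, set per screening campaign, cut at about 45% in these data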
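test system = GST/Flag-tagged HCV core106 proteins | probe or stimulus = Eu donor and XL665 acceptor anti-tag antibodies | times = compound-protein-antibody incubation 4 h at 22.5 °C | signal = TR-FRET, excitation 340 nm, emission 617 and 671 nm | measure = percent inhibition of core106 dimerization signal | controls = wells lacking GST-core106 and wells with excess unlabelled core106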
EBNA-1 confirm: EBNA-1 (EBV) inhibition, confirmation | AID 2292 | shares compounds with EBNA-1 inhibitor | inhibition, % at 14.8 µM | actives 35% (n = 830) | Recombinant EBNA-1 DBD, Cy5-DNA fluorescence polarization;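 active means mean inhibition across replicates above a set limit taken from the earlier primary screen, cut at about 28% in these data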
ZTA counter trip: ZTA (EBV) inhibition, triplicate counter-screen; 830 tested, under 10 active; Zta-ZRE DNA binding, Cy5 fluorescence polarization; shares compounds with EBNA-1 inhibitor; inhibition, % at 11.1 µM;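 active means mean inhibition over triplicates above a set limit taken from the primary EBNA-1 screen, cut at about 37% in these data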;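 further: purified full length Zta protein with Cy5 labeled ZRE DNA probe; inhibitors lower polarization by freeing the labeled DNA probe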
Large screens that a line does not name were inactive (follow-up assays come after a bar, where shown). A selection: hits, their analogues and other compounds. The true share with any hit is near 1.4%.

COc1ccc(NC(=O)Cn2c(=O)oc3cc(S(=O)(=O)N4CCCC4)ccc32)cc1	none
O=C(COc1ccccc1)NCc1ccc(-n2cccc2)cc1	EBNA-1 inhibitor 92 | EBNA-1 confirm 42 | ZTA counter trip inactive
COc1cc(NC(=O)C2Cc3ccccc3CN2S(C)(=O)=O)cc(OC)c1 (stereo not drawn)	EBNA-1 inhibitor 38.4 | EBNA-1 confirm inactive | ZTA counter trip inactive
Nc1nnnn1/N=C/c1ccccc1OCc1ccccc1	EBNA-1 inhibitor 28.8 | EBNA-1 confirm inactive | ZTA counter trip inactive
CCN(C(=O)C(C)N1C(=O)/C(=C/c2ccco2)SC1=S)C1CCS(=O)(=O)C1 (stereo not drawn)	none
COc1ccc(NC(=O)CSc2nc3nc(C)cc(C)c3c(=O)[nH]2)cc1	EBNA-1 inhibitor 61 | EBNA-1 confirm inactive | ZTA counter trip inactive
CCCNC(=O)c1ccc(N2CCC3(CC2)CC(c2ccccc2)=NO3)c(N)c1	EBNA-1 inhibitor 51 | EBNA-1 confirm inactive | ZTA counter trip inactive
Cc1cc(/C=N/NC(=O)c2ccc(CN3CCOCC3)cc2)c(C)n1-c1ccccc1	none
O=C(Cc1ccccc1Cl)NCc1cccnc1	none
COc1ccc(NC(=O)CN(C)C(=O)c2cc(-c3ccc(OC)cc3)nc3ccccc23)cc1	EBNA-1 inhibitor 31 (no result: SUMO HTRF inh, HCV NS3 hel inh) | EBNA-1 confirm inactive | ZTA counter trip inactive
O=C(NCc1cccc(CNC(=O)c2ccco2)c1)c1ccco1	none
Cn1c(NC(=O)c2cccc(Cn3cc(Cl)cn3)c2)nc2ccccc21	EBNA-1 inhibitor 41 | EBNA-1 confirm 34 | ZTA counter trip inactive
COC(=O)CCCCCN1C(=O)/C(=C\c2ccncc2)SC1=S	none
COc1cc(OC)cc(C(=O)NC(C)CNc2ccc(Cl)cc2[N+](=O)[O-])c1 (stereo not drawn)	none
COc1ccc(/C=C2\C(=O)ON=C2c2ccccc2)cc1	none
CC[n+]1ccc(/C=C/c2c[nH]c3ccccc23)cc1	EBNA-1 inhibitor 42 | EBNA-1 confirm inactive | ZTA counter trip inactive
CC(=O)Nc1cccc(C(=O)OC(C)C(=O)N2CCc3ccccc32)c1 (stereo not drawn)	none (no result: SUMO HTRF inh, HCV NS3 hel inh)
O=C(COc1ccc2c(c1)OCO2)Nc1ccc2c(c1)oc1ccccc12	EBNA-1 inhibitor 70.9 | EBNA-1 confirm inactive | ZTA counter trip inactive
CCc1noc(C)c1C(=O)Nc1cc(S(=O)(=O)N2CCOCC2)ccc1OCC(F)(F)F	EBNA-1 inhibitor 79.0 (no result: SUMO HTRF inh, HCV NS3 hel inh) | EBNA-1 confirm inactive | ZTA counter trip inactive
Cc1ccccc1OCCC(=O)OCC(=O)NCCc1ccccc1	none (no result: SUMO HTRF inh, HCV NS3 hel inh)
CCOc1ccc(/C=N/NC(=O)c2ccc(CSc3nc4ccccc4[nH]3)cc2)cc1	EBNA-1 inhibitor 33 | EBNA-1 confirm 39 | ZTA counter trip inactive
CN(C(=O)COC(=O)c1cc2c(s1)CCCCC2)c1ccccc1	EBNA-1 inhibitor 82 (no result: SUMO HTRF inh, HCV NS3 hel inh) | EBNA-1 confirm inactive | ZTA counter trip inactive
Cc1c(CCC(=O)O)c(=O)oc2cc(OCc3ccccc3F)ccc12	none
COc1ccc(/C=C/C(=O)NC(=S)Nc2ccc(S(N)(=O)=O)cc2)cc1	EBNA-1 inhibitor 32.5 | EBNA-1 confirm 39.3 | ZTA counter trip 37.1
O=C(Nc1cccc(Cl)c1Cl)C1CC(=O)N(c2ccc(Br)cc2)C1 (stereo not drawn)	EBNA-1 inhibitor 60 | EBNA-1 confirm inactive | ZTA counter trip inactive
Cc1ccc(-c2nc3ccccc3o2)cc1NC(=S)NC(=O)c1cccs1	EBNA-1 inhibitor 36 | EBNA-1 confirm inactive | ZTA counter trip inactive
O=C(CCn1c(=O)oc2ccccc21)Nc1cccc(Cl)c1	EBNA-1 inhibitor 36 | EBNA-1 confirm inactive | ZTA counter trip inactive
C[C@H](O)c1[nH]c2cc(F)ccc2c1[C@H](C)O	none
C=CCNC(=O)c1ccc(Cn2c(=S)[nH]c3cc4c(cc3c2=O)OCO4)cc1	EBNA-1 inhibitor 33 | EBNA-1 confirm inactive | ZTA counter trip inactive
COc1ccc(S(=O)(=O)NC(CC(C)C)C(=O)NC(C)c2cccs2)cc1 (stereo not drawn)	none (no result: EBNA-1 inhibitor, SUMO HTRF inh, HCV NS3 hel inh, core dimer inh)
COc1ccccc1NC(=O)Nc1ccc(C(N)=O)cc1	EBNA-1 inhibitor 46.2 | EBNA-1 confirm inactive | ZTA counter trip inactive
COc1ccccc1N1CCN(c2ccc([N+](=O)[O-])cc2Cl)CC1	EBNA-1 inhibitor 38.2 | EBNA-1 confirm inactive | ZTA counter trip inactive
Cc1cc(C(=O)OCC(=O)Nc2nc(-c3ccccc3)cs2)c(C)o1	EBNA-1 inhibitor 34 | EBNA-1 confirm inactive | ZTA counter trip inactive
COc1cccc(C=O)c1OCCCOc1cccc2cccnc12	none
Cc1cccc(N2CCN(C3=NC(=O)/C(=C\c4cn[nH]c4-c4ccccc4)S3)CC2)c1	EBNA-1 inhibitor 67.3 | EBNA-1 confirm 29.1 | ZTA counter trip inactive
CNS(=O)(=O)c1cccc(C(=O)OCC(=O)Nc2ccc(-c3nc4ccc(C)cc4s3)cc2)c1	EBNA-1 inhibitor 103 | EBNA-1 confirm 81 | ZTA counter trip inactive
O=C(c1cccn2c(=O)c3cc(Br)ccc3nc12)N1CCN(c2ccccn2)CC1	none
CCOc1ccc(NC(=O)CCC(=O)N/N=C/c2ccc3c(c2)OCO3)cc1	EBNA-1 inhibitor 35 | EBNA-1 confirm inactive | ZTA counter trip inactive
CCOC(=O)C1CCN(Cc2ccc(F)cc2)CC1	none
CCOC(=O)[C@@H]1[C@H]2COc3ccc(Br)cc3[C@@H]2N2C(=O)N(c3ccc(C(F)(F)F)cc3)C(=O)[C@@]12C	none
Cc1ccc(C)c(NC(=O)CN2C(=O)COc3ccc(S(=O)(=O)N4CCCC4)cc32)c1	none
CSCCC(NS(=O)(=O)c1ccc2c(c1)OCCO2)C(=O)N(C)Cc1ccccc1F (stereo not drawn)	none (no result: EBNA-1 inhibitor, SUMO HTRF inh, HCV NS3 hel inh, core dimer inh)
O=C(Nc1nccs1)c1ccc(Cl)c([N+](=O)[O-])c1	none
O=C1Nc2ccccc2/C1=C/c1cccnc1	none
CCCNC(=O)c1ccc(N2CCC3(CC2)CC(c2ccccc2)=NO3)c([N+](=O)[O-])c1	none
O=C(COc1ccc2ccccc2c1)NNC(=O)Cc1ccccc1	EBNA-1 inhibitor 28 | EBNA-1 confirm 35 | ZTA counter trip inactive
COc1ccc2c(c1)c(C(C)=O)c(C)n2CCc1ccccc1	none
O=C(NCC1CCCN1S(=O)(=O)c1cccs1)c1ccc([N+](=O)[O-])cc1 (stereo not drawn)	none (no result: SUMO HTRF inh, HCV NS3 hel inh)
O=C(OCC(=O)N1CCc2ccccc2C1)c1cc(=O)[nH]c2ccccc12	none
CCOC(=O)c1ccc(-c2csc(NC(=O)CN3CCC(C)CC3)n2)cc1	EBNA-1 inhibitor 43 | EBNA-1 confirm 70 | ZTA counter trip inactive
